The values below come from ChEMBL document CHEMBL1153079, “Synthesis and biological evaluation of 3',4',5'-trimethoxychalcone analogues as inhibitors of nitric oxide production and tumor cell proliferation” (Bioorg Med Chem, 2009).

What all share (assay type): functional, cell-based
Assay [1] deals with Peritoneal macrophage cell. Put plainly: Inhibition of nitric oxide production in LPS/IFN-gamma-stimulated BALB/c mouse peritoneal macrophages by Griess method. Summed up:
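Murine peritoneal macrophages were stimulated with LPS (E. coli 055:B5) plus recombinant IFN-γ, and NO in the medium was measured with Griess reagent. Cell viability under the same conditions was checked by MTT. IC50 came from sigmoidal variable-slope dose–response curves. Triplicates were repeated three times (n = 9), reported as mean ± SD.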
(The Griess reaction detects nitrite, a stable product of nitric oxide.)

Assay [2] relates to COLO 205. Put plainly: Growth inhibition of human COLO205 cells after 48 hrs by MTT assay. The conditions noted are these: COLO 205, 48 h. A digest of the protocol:
(§1)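 Cells were from ATCC and grown in RPMI-1640 with 10% fetal calf serum, antibiotics and L-glutamine. Growth was read by MTT after continuous compound exposure, against a DMSO vehicle control, up to a maximum of 100 µM. IC50 came from sigmoidal variable-slope dose–response curves. Triplicates were run in three independent experiments, reported as mean ± SD.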
For orientation: Formazan colour is commonly taken as a measure of viable cells.

Assay [3] relates to HepG2. Put plainly: Growth inhibition of human HepG2 cells after 48 hrs by MTT assay. The settings on record: HepG2, 48 h. Summed up:
as §1

For orientation: IC50 means the point on the concentration scale where inhibition reaches its midpoint. `COc1cccc(/C=C/C(=O)c2cc(OC)c(OC)c(OC)c2)c1`: the IC50 is 0.3 µM in assay [1], 2.2 µM in assay [2] and 1.8 µM in assay [3].
With `COc1cc(C(=O)/C=C/c2ccc([N+](=O)[O-])cc2)cc(OC)c1OC`, the IC50 in assay [1] is 30 µM; in assay [2], 43 µM; in assay [3], more than 100 µM.
The corresponding values for `COc1cccc(/C=C/C(=O)c2cc(OC)c(OC)c(OC)c2)c1OC` are 2.4 µM, 13.2 µM and 11.5 µM.
For `COc1ccc(/C=C/C(=O)c2cc(OC)c(OC)c(OC)c2)cc1`, the IC50 in assay [1] stood at 7.6 µM; in assay [2], 46.4 µM; in assay [3], 49.5 µM.
Regarding `COc1cc(C(=O)/C=C/c2ccc(O)c(O)c2)cc(OC)c1OC`, the IC50 in assay [1] stood at 1.5 µM; in assay [2] it was 19.8 µM; in assay [3], 14.9 µM.
For `COc1cc(C(=O)/C=C/c2ccc(C)cc2)cc(OC)c1OC`, the IC50 in assay [1] worked out at 4.5 µM; in assay [2], 41.5 µM; in assay [3], 52 µM.
As for `COc1ccc(/C=C/C(=O)c2cc(OC)c(OC)c(OC)c2)cc1OC`, the IC50 in assay [1] is 4.5 µM; in assay [2] it was more than 100 µM; in assay [3], 20.3 µM.
The corresponding values for `COc1cccc(/C=C/C(=O)c2cc(OC)c(OC)c(OC)c2)c1O` are 3 µM, 13 µM and 13.5 µM.
The corresponding values for `COc1cc(/C=C/C(=O)c2cc(OC)c(OC)c(OC)c2)ccc1O` are 0.3 µM, more than 100 µM and more than 100 µM.
`COc1cc(C(=O)/C=C/c2cccc(C=O)c2)cc(OC)c1OC`: the IC50 in assay [1] was more than 50 µM; in assay [2], 22.5 µM; in assay [3], more than 100 µM.
With `COc1ccc(/C=C/C(=O)c2cc(OC)c(OC)c(OC)c2)c(OC)c1`, the figures for the IC50 in assay [1], in assay [2] and in assay [3] were more than 50 µM, 82.5 µM and more than 100 µM, respectively.
As to `COc1cc(OC)c(OC)cc1/C=C/C(=O)c1cc(OC)c(OC)c(OC)c1`, the IC50 stood at 4.6 µM in assay [1], 18.6 µM in assay [2] and 16.1 µM in assay [3].
In the case of `COc1cc(C(=O)/C=C/c2ccc(N(C)C)cc2)cc(OC)c1OC`, the IC50 turned out to be 27 µM in assay [1], 75 µM in assay [2] and 30 µM in assay [3].
For the compound `COc1cc(C(=O)/C=C/c2ccc(F)cc2)cc(OC)c1OC`, the IC50 turned out to be 17.6 µM in assay [1], 25.7 µM in assay [2] and 22 µM in assay [3].
With `COc1cc(C(=O)/C=C/c2ccc(O)cc2)cc(OC)c1OC`, the IC50 in assay [1] was determined as 5 µM; in assay [2], 29.7 µM; in assay [3], 16 µM.
Take `COc1cc(/C=C/C(=O)c2cc(OC)c(OC)c(OC)c2)cc(OC)c1OC`: the IC50 in assay [1] amounted to 2.8 µM; in assay [2], 19.2 µM; in assay [3], 19.6 µM.
As to `COc1cc(C(=O)/C=C/c2ccc(Br)cc2)cc(OC)c1OC`, the IC50 worked out at 20 µM in assay [1], 22.5 µM in assay [2] and 80 µM in assay [3].
The corresponding values for `COc1cc(C(=O)/C=C/c2cc(O)ccc2O)cc(OC)c1OC` are more than 50 µM, more than 100 µM and more than 100 µM.
The corresponding values for `COc1ccc(/C=C/C(=O)c2cc(OC)c(OC)c(OC)c2)cc1O` are 1.3 µM, 11.2 µM and 10.6 µM.
The corresponding values for `COc1cc(C(=O)/C=C/c2ccccc2C=O)cc(OC)c1OC` are 27 µM, 88 µM and more than 100 µM.
Take `COc1cc(C(=O)/C=C/c2ccc(C=O)cc2)cc(OC)c1OC`: the IC50 in assay [1] is more than 50 µM; in assay [2] it was 68.8 µM; in assay [3] it was more than 100 µM.
The corresponding values for `COc1cc(C(=O)/C=C/c2cccc(O)c2)cc(OC)c1OC` are 13.5 µM, 49 µM and 94 µM.
The corresponding values for `COc1cc(C(=O)/C=C/c2cc([N+](=O)[O-])ccc2O)cc(OC)c1OC` are 4.4 µM, 76 µM and more than 100 µM.
